We go through seven molecules from ChEMBL document CHEMBL3272191, “Aporphines. 14 Dopaminergic and antinociceptive activity of aporphine derivatives. Synthesis of 10-hydroxyaporphines and 10-hydroxy-N-n-propylnoraporphine” (1976).

Calls of active or inactive are those of the source.

Assay [1] concerns Mus musculus. The assay can be described thus: Antinociceptive activity in naloxone hydrochloride-pretreated albino CD-1 mouse at 0.1 to 10 mg/kg, ip after 60 mins by tail-flick method. Format: functional, organism-based. In general terms: Thermal pain tests record how soon the animal reacts.
Assay [2] relates to Rattus norvegicus. The assay can be described thus: Central dopaminergic activity in 6-OH-DA-lesioned specific pathogen-free Sprague-Dawley rat assessed as induction of rotational behavior measured as total time at 1 mg/kg, ip. The format is functional. The conditions noted are these: route intraperitoneal. The method in brief: (§1)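 Drugs were given ip, mostly to one group of four rats, with an extra group of four in some runs. Doses were 3 days or more apart over several months. Read-outs were total turning time (min), peak activity, overall mean activity and total activity, given as means ± SEM.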

Assay [3] concerns Rattus norvegicus. Briefly: Central dopaminergic activity in 6-OH-DA-lesioned ip dosed specific pathogen-free Sprague-Dawley rat assessed as induction of rotational behavior. The format is functional, organism-based. In a few lines:
as §1

The test system of assay [4] is Rattus norvegicus. The assay can be described thus: Central dopaminergic activity in 6-OH-DA-lesioned specific pathogen-free Sprague-Dawley rat assessed as induction of rotational behavior measured as total time at 0.05 mg/kg, ip. Format: functional. As to conditions: route intraperitoneal. In a few lines: as §1
Assay [5] has as its system Rattus norvegicus. The assay can be described thus: Central dopaminergic activity in 6-OH-DA-lesioned specific pathogen-free Sprague-Dawley rat assessed as induction of rotational behavior measured as total time at 0.025 mg/kg, ip. Format: functional. The conditions noted are these: route intraperitoneal. In a few lines:
as §1

Assay [6] concerns Rattus norvegicus. The assay can be described thus: Central dopaminergic activity in 6-OH-DA-lesioned specific pathogen-free Sprague-Dawley rat assessed as induction of rotational behavior measured as total time at 2 mg/kg, ip. Format: functional. As to conditions: route intraperitoneal. In a few lines: as §1
Assay [7] deals with Rattus norvegicus. Briefly: Central dopaminergic activity in 6-OH-DA-lesioned specific pathogen-free Sprague-Dawley rat assessed as induction of rotational behavior measured as total time at 0.01 mg/kg, ip. Format: functional. The conditions noted are these: route intraperitoneal. In a few lines:
as §1

Assay [8] deals with Rattus norvegicus. The assay can be described thus: Central dopaminergic activity in 6-OH-DA-lesioned specific pathogen-free Sprague-Dawley rat assessed as induction of rotational behavior measured as total time at 0.5 mg/kg, ip. Format: functional. The conditions noted are these: route intraperitoneal. In a few lines: as §1
The test system of assay [9] is Mus musculus. The assay can be described thus: Antinociceptive activity in albino CD-1 mouse at 0.1 to 10 mg/kg, ip after 60 mins by tail-flick method. The format is functional, organism-based. In a few lines:
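Male albino CD-1 mice (18–24 g) were used in groups of ten. Compounds were suspended in 0.5% methylcellulose and given ip. Light was focused on the ventral tail and set for a 2–4 s baseline flick; mice outside that range were excluded. The control was the mean of two readings 30 min apart. Latencies were read every 30 min for 2 h, with a 10 s cutoff. Read-out was %MPE = [(Tr − Tc)/(10 − Tc)] × 100, taken at time of peak effect.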

The test system of assay [10] is Rattus norvegicus. Briefly: Central dopaminergic activity in 6-OH-DA-lesioned specific pathogen-free Sprague-Dawley rat assessed as induction of rotational behavior measured as total time at 0.1 mg/kg, ip. The conditions noted are these: route intraperitoneal. The format is functional. In a few lines:
as §1

Assay [11] relates to Mus musculus. The assay can be described thus: Antinociceptive activity in albino CD-1 mouse at 0.1 to 10 mg/kg, ip after 10 mins by tail-flick method. The format is functional, organism-based.
For assay [12], the system named is Mus musculus. The assay can be described thus: Antinociceptive activity in naloxone hydrochloride-pretreated albino CD-1 mouse at 0.1 to 10 mg/kg, ip after 10 mins by tail-flick method. Format: functional, organism-based.
The subject of assay [13] is Rattus norvegicus. The assay can be described thus: Central dopaminergic activity in 6-OH-DA-lesioned specific pathogen-free Sprague-Dawley rat assessed as induction of rotational behavior measured as total time at 0.005 mg/kg, ip. Format: functional. As to conditions: route intraperitoneal. In a few lines: as §1
Assay [14] has as its system Rattus norvegicus. The assay can be described thus: Central dopaminergic activity in 6-OH-DA-lesioned specific pathogen-free Sprague-Dawley rat assessed as induction of rotational behavior measured as total time at 5 mg/kg, ip. Format: functional. As to conditions: route intraperitoneal. The method in brief:
as §1

Assay [15] deals with Rattus norvegicus. The assay can be described thus: Central dopaminergic activity in 6-OH-DA-lesioned specific pathogen-free Sprague-Dawley rat assessed as induction of rotational behavior measured as total time at 0.25 mg/kg, ip. Format: functional. As to conditions: route intraperitoneal. In a few lines: as §1
Assay [16] relates to Rattus norvegicus. The assay can be described thus: Central dopaminergic activity in 6-OH-DA-lesioned specific pathogen-free Sprague-Dawley rat assessed as induction of rotational behavior measured as total time at 25 mg/kg, ip. Format: functional. As to conditions: route intraperitoneal. The method in brief: (§2)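 Rotational behavior in unilaterally 6-OHDA-lesioned rats, ascending DA pathway. Drug given ip, mostly to one group of four rats, plus a second group of four for some doses. Injections at least 3 days apart over several months. Reported as mean total turning time (min), peak, overall and total activity, means ± SEM.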

Assay [17] deals with Rattus norvegicus. The assay can be described thus: Central dopaminergic activity in 6-OH-DA-lesioned specific pathogen-free Sprague-Dawley rat assessed as induction of rotational behavior measured as total time at 15 mg/kg, ip. The conditions noted are these: route intraperitoneal. The format is functional. In a few lines:
as §2

Assay [18] has as its system Mus musculus. The assay can be described thus: Antinociceptive activity in albino CD-1 mouse at 1 to 10 mg/kg, ip up to 2 hrs by tail-flick method. Format: functional, organism-based. In a few lines: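 Male albino CD-1 mice (18–24 g), ten per group, dosed ip as suspension in 0.5% methylcellulose. Radiant light on ventral tail, adjusted for baseline 2–4 sec; animals outside excluded. Two control latencies 30 min apart averaged; post-dose latencies every 30 min over 2 hr, 10-sec cutoff. %MPE = [(Tr − Tc)/(10 − Tc)] × 100, read at peak-effect time.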

Assay [19] deals with Rattus norvegicus. Briefly: Central dopaminergic activity in 6-OH-DA-lesioned specific pathogen-free Sprague-Dawley rat assessed as induction of rotational behavior measured as total time at 2.5 mg/kg, ip. The format is functional. The conditions noted are these: route intraperitoneal. The method in brief: as §1

With `CN1CCc2cccc3c2[C@H]1Cc1ccc(O)c(O)c1-3` [APOMORPHINE], the outcome in assay [1] and in [3] was Active. Besides, the Time in [2] is reported as 153 min; in assay [4] it was 63 min; in [5], 55 min; in [6], 238 min; in assay [7], 33 min; in [8], 144 min. Besides, in assay [9], the result was inactive.
On to `CCCN1CCc2cccc3c2[C@H]1Cc1ccc(O)c(O)c1-3` (racemic) [R-N-PROPYLNORAPOMORPHINE], for which the Time in [10] is on record as 360 min; in assay [4], 305 min; in assay [5] it was 185 min; in assay [13] it was 205 min; in assay [7], 200 min. The outcome in assay [11], in assay [3] and in [12] was Active.
Regarding `COc1ccc2c(c1O)-c1cccc3c1[C@@H](C2)N(C)CC3` [APOCIDEINE], the Time in assay [14] amounted to 200 min; in assay [2], 40 min.
As to `CCCN1CCc2cccc3c2C1Cc1cccc(O)c1-3` (racemic), the Time in assay [10] is recorded as 200 min; in assay [2] it was 725 min; in assay [4], 195 min; in [15], 580 min; in assay [7], 0 min. The outcome in assay [3] was Active.
In the case of `N[C@@H](Cc1ccc(O)c(O)c1)C(=O)O` [LEVODOPA], the values for the Time in assay [14], in assay [16] and in assay [17] were 35 min, 127 min and 90 min, respectively. Also, the result in assay [18] was inactive.
Regarding `CCCN1CCc2cccc3c2C1Cc1ccc(O)cc1-3` (racemic), the outcome in assay [1], in [3] and in assay [9] was Active. Moreover, the Time is on record as 177 min in assay [2], 0 min in assay [15], 174 min in assay [19] and 105 min in assay [8].
For the molecule `CN1CC[C@]23c4c5ccc(O)c4O[C@H]2[C@@H](O)C=C[C@H]3[C@H]1C5`, in assay [1], the result was inactive. In addition, the result in assay [9] was Active.
